Assay outcomes: PubChem BioAssay, several laboratories
An excerpt weighted towards active compounds, which were near 1.9% of everything screened.
MC4R barr agon – activates human MC4R beta-arrestin recruitment | AID 540308 | P32245 | U2OS MC4R beta-arrestin complementation, luminescence; percent of melanotan II response, DMSO zero | activation, % at 8.9 µM | 0.98% of 360,000 active;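 active = activation above a per-plate cutoff, the mean activation of sample wells on that plate plus 3 SD, cut at about 8% in these data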
NOD2-RIPK2 inh – inhibitors of human NOD2-RIPK2 interaction; O43353; CHO BLA complementation NOD2-RIPK2, CCF4 ratio; inhibition, % at 4.98 µM; 0.38% of 360,000 active; AID 624267; in the data active = inhibition above about 21%
Target sequence (O43353 whole entry, looked up): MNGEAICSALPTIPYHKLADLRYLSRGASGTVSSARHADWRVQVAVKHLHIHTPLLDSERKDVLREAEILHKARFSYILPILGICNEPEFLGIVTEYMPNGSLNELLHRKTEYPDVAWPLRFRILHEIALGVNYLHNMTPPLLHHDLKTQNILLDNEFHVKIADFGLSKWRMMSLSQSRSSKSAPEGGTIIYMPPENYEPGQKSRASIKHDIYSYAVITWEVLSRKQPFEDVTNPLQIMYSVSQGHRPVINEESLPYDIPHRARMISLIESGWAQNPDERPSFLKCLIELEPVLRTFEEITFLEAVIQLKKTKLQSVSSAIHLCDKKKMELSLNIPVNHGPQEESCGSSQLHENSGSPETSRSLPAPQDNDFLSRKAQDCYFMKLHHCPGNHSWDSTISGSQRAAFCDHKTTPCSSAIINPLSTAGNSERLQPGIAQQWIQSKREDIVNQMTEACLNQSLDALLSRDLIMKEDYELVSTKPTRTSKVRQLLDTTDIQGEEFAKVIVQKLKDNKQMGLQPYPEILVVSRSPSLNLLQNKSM
TLR9-MyD88 block – inhibitors of human TLR9-MyD88 binding; Q9NR96+Q99836; CHO BLA complementation TLR9-MyD88, CCF4 FRET ratio; 0.21% of 340,000 active; inhibition, % at 4.98 µM;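 active = inhibition above the mean over all tested compounds plus 3 SD, cut at about 21% in these data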
MC4R antag cAMP – antagonists of human melanocortin 4 receptor (MC4R); P32245; MC4R-expressing cells, MTII-stimulated cAMP, LANCE TR-FRET; inhibition, % at 6.5 µM; 0.48% of 360,000 active;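 active = inhibition above its plate's cutoff, the mean of tested wells on that plate plus 3 SD, cut at about 29% in these data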
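Assay system: U2OS cells stably expressing human melanocortin 4 receptor (MC4R) / Dosing: 6.5 µM / Timing: compound 30 min, challenge 1 h, detection 1 h / Measured by: Eu-cAMP/anti-cAMP TR-FRET, emission 671 nm / Replicates: singlicate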
NTR1 agonist – NTR1 (human) agonism | P30989 | NTR1-U2OS beta-arrestin-GFP spot imaging, agonist mode | activation, % at 20 µM | 0.17% of 330,000 active | AID 493036;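 active = activation at or above 40% of the spot to cytoplasm intensity ratio, with at least 20 cells analyzed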
TLR9-MyD88 cf – TLR9-MyD88 interaction inhibition, confirmation | shares compounds with TLR9-MyD88 block | CHO TLR9/MyD88 BLA complementation, CCF4 FRET ratio | inhibition, % at 4.98 µM | 51% of 680 active | AID 540250;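 active = mean inhibition across three repeats above about 21% taken from the earlier screen, limit read from the data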;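 note: blue over green emission ratio reports constitutive TLR9 MyD88 association via BLA complementation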
BLA counter-1 – beta-lactamase reporter inhibition, counter-screen artifact. CHO-BLA cells, CCF4 FRET ratio, BLA reporter. 7% of 680 active. inhibition, % at 4.98 µM. AID 540251. shares compounds with TLR9-MyD88 block;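 active = mean inhibition above a 50% cutoff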;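 note: counterscreen of TLR9-MyD88 hits on CMV-driven BLA in CHO-K1 cells; higher means less blue over green ratio so more BLA blockade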
TLR9 CHO cytotox – CHO cell toxicity counter-screen for TLR9-MyD88 inhibitors. shares compounds with TLR9-MyD88 block. TLR9-MyD88 CHO cells cytotoxicity, luminescence. inhibition, % at 4.98 µM. 39% of 680 active; in the data active = inhibition above about 11%
cAMP nonselect – counter-screen for MC4R antagonists: nonselective cAMP signaling inhibitors | inhibition, % at 6.5 µM | shares compounds with MC4R antag cAMP | 26% of 1,600 active | AID 602193 | parental U2OS, forskolin cAMP, LANCE TR-FRET;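 active = mean inhibition over triplicates above the low-control well mean plus 3 SD, set per campaign, cut at about 13% in these data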;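 note: signal is single emission at 671 nm which falls as cellular cAMP rises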
MC4R antag conf – human MC4R cAMP antagonism confirmation | shares compounds with MC4R antag cAMP | MC4R-expressing cells, MTII-stimulated cAMP, TR-FRET | inhibition, % at 6.5 µM | 27% of 1,600 active | AID 602195; in the data active = inhibition above about 29%
NOD2 RIPK2 conf – NOD2-RIPK2 interaction inhibition confirmed. shares compounds with NOD2-RIPK2 inh. CHO cells, NOD2-RIPK2 BLA complementation, CCF4 FRET. inhibition, % at 4.98 µM. 70% of 1,200 active. AID 624370;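 active = mean inhibition across replicates above a set limit taken from the earlier primary screen, cut at about 21% in these data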
BLA counter-2 – NOD2-RIPK2 counterscreen BLA reporter activity. shares compounds with NOD2-RIPK2 inh. inhibition, % at 4.98 µM. CHO BLA reporter, CCF4 FRET ratio. 57% of 1,200 active;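 active = mean inhibition above the low-control mean inhibition plus three low-control SD, cut at about 11% in these data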
Of the large screens only hits and unclear results are named; the others gave an inactive call (follow-up assays come after a bar, where shown).

CC1CCN(S(=O)(=O)c2ccc(NC(=O)c3ccncc3)cc2)CC1	none
Cc1cc(NS(=O)(=O)c2c(C)[nH]c(=O)[nH]c2=O)ccc1Br	none
CCOC(=O)c1ccc(NC(=O)c2nc(S(=O)(=O)Cc3ccccc3)ncc2Cl)cc1	NOD2-RIPK2 inh 55, TLR9-MyD88 block 42 | TLR9-MyD88 cf 30 | BLA counter-1 inactive | TLR9 CHO cytotox 99 | NOD2 RIPK2 conf 87 | BLA counter-2 50
COc1ccccc1CNC(=O)CCN1C(=O)c2ccccc2C1=O	none
CCCCc1c(-c2ccccc2OC)ncn1CCc1ccc(Cl)cc1	none (no result: MC4R barr agon, TLR9-MyD88 block, MC4R antag cAMP, NTR1 agonist)
Cc1ccc(NC(=O)c2nc(S(=O)(=O)Cc3ccccc3C)ncc2Cl)cc1C	NOD2-RIPK2 inh 97, TLR9-MyD88 block 41, MC4R antag cAMP 32 | TLR9-MyD88 cf 35 | BLA counter-1 inactive | TLR9 CHO cytotox 83 | cAMP nonselect 30 | MC4R antag conf inactive | NOD2 RIPK2 conf 86 | BLA counter-2 33
CCS(=O)(=O)c1ncc(Cl)c(C(=O)Nc2ccc(S(=O)(=O)N3CCC(C)CC3)cc2)n1	NOD2-RIPK2 inh 96, TLR9-MyD88 block 58, MC4R antag cAMP 56 | TLR9-MyD88 cf 49 | BLA counter-1 inactive | TLR9 CHO cytotox 99 | cAMP nonselect inactive | MC4R antag conf 39 | NOD2 RIPK2 conf 96 | BLA counter-2 48
CSc1nnc(NC(=O)c2nc(S(=O)(=O)Cc3ccccc3)ncc2Cl)s1	none
CC(=O)Nc1ccc(NC(=O)c2nc(S(=O)(=O)Cc3cccc(C)c3)ncc2Cl)cc1	NOD2-RIPK2 inh 82, TLR9-MyD88 block 27, MC4R antag cAMP 43 | TLR9-MyD88 cf 44 | BLA counter-1 inactive | TLR9 CHO cytotox 97 | cAMP nonselect 14 | MC4R antag conf inactive | NOD2 RIPK2 conf 81 | BLA counter-2 44
CC(C)c1nnc(NC(=O)c2nc(S(=O)(=O)Cc3ccccc3)ncc2Cl)s1	NOD2-RIPK2 inh 26, TLR9-MyD88 block 22, MC4R antag cAMP 51 | TLR9-MyD88 cf inactive | BLA counter-1 inactive | TLR9 CHO cytotox 29 | cAMP nonselect 25 | MC4R antag conf 47 | NOD2 RIPK2 conf 37 | BLA counter-2 24
O=[N+]([O-])c1c(Nc2ccccc2O)cc(Cl)c2nonc12	NOD2-RIPK2 inh 83, TLR9-MyD88 block 33 | TLR9-MyD88 cf 56 | BLA counter-1 inactive | TLR9 CHO cytotox 100 | NOD2 RIPK2 conf 97 | BLA counter-2 inactive
CCc1ccc(NC(=O)c2nc(S(=O)(=O)Cc3ccccc3)ncc2Cl)cc1	NOD2-RIPK2 inh 96, TLR9-MyD88 block 47, MC4R antag cAMP 36 | TLR9-MyD88 cf 50 | BLA counter-1 inactive | TLR9 CHO cytotox 98 | cAMP nonselect inactive | MC4R antag conf inactive | NOD2 RIPK2 conf 94 | BLA counter-2 40
O=C1CN(S(=O)(=O)c2cc(Br)ccc2Br)CCN1	none
COc1ccccc1CNC(=O)CN1C(=O)c2cccc(N)c2C1=O	NOD2-RIPK2 inh 31, TLR9-MyD88 block 36 | TLR9-MyD88 cf inactive | BLA counter-1 inactive | TLR9 CHO cytotox inactive | NOD2 RIPK2 conf 46 | BLA counter-2 49
